Each structure is given as a SMILES string.

Test [1] has as its system L1210. Put plainly: Antitumor activity expressed as life span was determined against inoculated L1210 leukemia cells (1*10e5) in mice by 11.3 mg/kg dosage of compound (qd (x 3), for days 1, 4, 7,10,13,16). Type of test: functional, Mus musculus. In outline:
(§1)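 Female mice (~18 g, housed six per cage) received L1210 cells intraperitoneally on day 0. Drug was made fresh and injected at 0.01 mL/g; the stated dose is per injection. Controls received the same volume of 0.154 M NaCl. Survival was followed, with deaths assigned to tumour by necropsy or to drug toxicity by set criteria. Life span is given as mean ± SD.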

The test system of test [2] is L1210. Nature of the test: Antitumor activity expressed as life span was determined against inoculated L1210 leukemia cells (1*10e6) in mice by 110 mg/kg dosage of compound (qd (x 3), for days 1, 4, 7). Type of test: functional, Mus musculus. In outline:
as §1

Test [3] concerns L1210. Nature of the test: Antitumor activity expressed percentage increase in life span was determined against inoculated L1210 leukemia cells (1*10e6) in mice by 110 mg/kg dosage of compound (qd (x 3), for days 1, 4, 7). The test is classed as functional. The settings on record: Mus musculus. In outline:
(§2)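 L1210 cells were given intraperitoneally to female mice (~18 g). Freshly prepared drug was injected at 0.01 mL/g, dose per injection, and saline-injected controls were run. The end point was duration of survival. ILS was calculated as percent increase in mean life span over controls. Mice surviving 60 days or more counted as long-term survivors, scored as 60 days.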

The test system of test [4] is L1210. Nature of the test: Antitumor activity expressed as life span was determined against inoculated L1210 leukemia cells (1*10e6) in mice by 90 mg/kg dosage of compound (qd (x 3), for days 1- 7). Type of test: functional, Mus musculus. In outline: as §1
Test [5] deals with L1210. Nature of the test: Antitumor activity expressed percentage increase in life span was determined against inoculated L1210 leukemia cells (1*10e6) in mice by 180 mg/kg dosage of compound (qd (x 3), for days 1, 4, 7). The test is classed as functional. To be noted: Mus musculus. In outline: as §2
For test [6], the system named is L1210. Put plainly: Antitumor activity expressed percentage increase in life span was determined against inoculated L1210 leukemia cells (1*10e6) in mice by 45 mg/kg dosage of compound (qd (x 3), for days 1, 4, 7). The settings on record: Mus musculus. The test is classed as functional. In outline: as §2
In test [7] the test system is M5076. Put plainly: Antitumor activity was evaluated by measuring mean life span in tumor (M5076) inoculated mice at 22.5 mg/kg (qd3hx8),days 1,4,7,15,18,21. Type of test: functional, Mus musculus. In outline:
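Female mice of about 18 g received subcutaneous M5076 implants like those used for serial passage. Drug was prepared just before use and injected at 0.01 mL/g every 3 h (×8) on days 1, 4, 7, 15, 18 and 21, with the dose stated per injection. Controls received 0.154 M NaCl, and groups held 18 mice. Survival and tumor volume were recorded, and %ILS was derived from mean life span.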

Test [8] has as its system M5076. Put plainly: Antitumor activity was evaluated by measuring mean life span in tumor (M5076) inoculated mice at 5.6 mg/kg (qd3hx8),days 1-34. The test is classed as functional, Mus musculus. In outline:
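Female mice of about 18 g received subcutaneous M5076 implants matching those used for serial passage. Drug was freshly prepared and injected at 0.01 mL/g every 3 h (×8) on every 3rd day from day 1 to day 34, with the dose stated per injection. Controls received 0.154 M NaCl. Groups held 18 mice (11 in one group). Mean life span was reported as mean ± SD, and tumor volume was also assessed.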

Test [9] deals with L1210. Put plainly: Antitumor activity expressed percentage increase in life span was determined against inoculated L1210 leukemia cells (1*10e6) in mice by 50 mg/kg dosage of compound (qd (x 3), for days 1- 7). The settings on record: Mus musculus. The test is classed as functional. In outline: (§3)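 Female mice of about 18 g (BDF1, DBA/2 or C57Bl/6 stocks used) were inoculated intraperitoneally with 1 × 10^6 L1210 cells. Freshly prepared drug was given once daily from about 24 h after inoculation at 0.01 mL/g, with the dose stated per injection. Controls received 0.154 M NaCl, and groups held 6 mice. %ILS was taken from mean survival, with mice alive at 60 days or more counted as 60 days.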

For test [10], the system named is L1210. Nature of the test: Antitumor activity expressed percentage increase in life span was determined against inoculated L1210 leukemia cells (1*10e6) in mice by 70 mg/kg dosage of compound (qd (x 3), for days 1, 4, 7). The test is classed as functional. To be noted: Mus musculus. In outline:
as §3

The test system of test [11] is L1210. Put plainly: Antitumor activity expressed percentage increase in life span was determined against inoculated L1210 leukemia cells (1*10e6) in mice by 90 mg/kg dosage of compound (qd (x 3), for days 1- 7). The test is classed as functional. To be noted: Mus musculus. In outline: as §3
The subject of test [12] is L1210. Nature of the test: Antitumor activity expressed as life span was determined against inoculated L1210 leukemia cells (1*10e6) in mice by 140 mg/kg dosage of compound (qd (x 3), for days 1, 4, 7). The test is classed as functional, Mus musculus. In outline:
as §1

The subject of test [13] is B16 melanoma (mouse). Put plainly: Antitumor activity was evaluated by measuring mean life span in tumor (B16 melanoma) inoculated mice at 11.3 mg/kg (qd3hx8),days 1,4,7,10.
For test [14], the system named is B16 melanoma (mouse). Nature of the test: Antitumor activity was evaluated by measuring mean life span in tumor (B16 melanoma) inoculated mice at 22.5 mg/kg (qd3hx8),days 1,4,7,10.
The subject of test [15] is B16 melanoma (mouse). Put plainly: Antitumor activity expressed percentage increase in life span was determined against inoculated B16 melanoma in mice by 11.3 mg/kg dosage of compound (qd3hx8), for days 1,4,7,10.

In the case of `Nc1nc(Br)nc2c1ncn2[C@H]1C[C@H](O)[C@@H](CO)O1`, the Life span in the test with L1210 [1] was 18.67 days; with L1210 [2], 8.17 days; with L1210 [4], 4.83 days; in the test with M5076 [7] it was 43.33 days; in the test with M5076 [8], 34.44 days; with L1210 [12], 8 days. Also, the Life span in the test on B16 melanoma (mouse) [13] was 23.11 days; with B16 melanoma (mouse) [14] it was 20.89 days. In the test on L1210 [3], this compound came in with an ILS at 110 mg/kg of 29%. In the test with L1210 [5], this compound gave an ILS at 180 mg/kg of 0%. Besides, the increase in lifespan (ILS) at 45 mg/kg in the test on L1210 [6] is 113%. The compound further registered an ILS at 50 mg/kg in the test on L1210 [9] of 42%. The ILS at 70 mg/kg in the test with L1210 [10] amounted to 3%. Further, in the test on L1210 [11], the ILS at 90 mg/kg was found to be 0%. For the same compound, the ILS at 11.3 mg/kg in the test on B16 melanoma (mouse) [15] came out at 66%.

One may read the ILS as how much longer treated animals lived than controls. Low readings indicate little gain in survival, high ones much gain in survival.

For the origin of these results see ChEMBL document CHEMBL1122809, “Improved synthesis and antitumor activity of 2-bromo-2'-deoxyadenosine” (1984).
